From ChEMBL document CHEMBL3097989, “Antimicrobial activity of de novo designed cationic peptides against multi-resistant clinical isolates” (Eur J Med Chem, 2014)

Key:
[1] = tested on: Klebsiella pneumoniae; assay: Antibacterial activity against Klebsiella pneumoniae M9885 clinical isolate expressing blaKPC-2 gene by microdilution test; type: functional
Method in brief: (§1)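 MIC by standard broth microdilution following CLSI recommendations, in Mueller Hinton broth supplemented with Ca²⁺ (20-25mg/L) and Mg²⁺ (10-12.5mg/L); peptides tested against a panel of multi-resistant clinical isolates plus ATCC reference strains.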

[2] = tested on: Enterococcus faecium; assay: Antibacterial activity against Enterococcus faecium PZAP95 by microdilution test; type: functional; method in brief: as §1
[3] = Toxicity in human RBC assessed as hemolytic activity relative to control; type: cell-based, Erythrocyte; conditions: red blood cells (RBC), read-out: Activity
Method in brief: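 Heparinized human whole blood diluted 3x in PBS and centrifuged 10 min at 1500 rpm, repeated three times. Cells resuspended to 10% (v/v), then diluted to about 0.5% (v/v). Peptides added at various concentrations for 30 min at 37 °C. Supernatant absorbance read at 550 nm. Lysis calculated against buffer (0%) and water (100%). Readings taken in triplicate and averaged.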

[4] = tested on: Staphylococcus haemolyticus; assay: Antibacterial activity against Staphylococcus haemolyticus M2976 clinical isolate expressing mecA gene by microdilution test; type: functional
Method in brief: (§2)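 MIC by standard broth microdilution following CLSI recommendations, in Mueller Hinton broth supplemented with Ca²⁺ (20-25 mg/L) and Mg²⁺ (10-12.5 mg/L); ATCC reference strains included in the panel.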

[5] = tested on: Enterococcus gallinarum; assay: Antibacterial activity against Enterococcus gallinarum M2685 clinical isolate expressing vanC1 and vanA gene by microdilution test; type: functional; method in brief: as §1
[6] = tested on: Staphylococcus aureus; assay: Antibacterial activity against Staphylococcus aureus M6794 clinical isolate expressing mecA gene by microdilution test; type: functional; method in brief: as §2
[7] = tested on: Klebsiella pneumoniae; assay: Antibacterial activity against Klebsiella pneumoniae PFAV3 by microdilution test; type: functional; method in brief: as §1
[8] = tested on: Acinetobacter sp.; assay: Antibacterial activity against Acinetobacter sp. M5179 clinical isolate expressing blaOXA-51 gene by microdilution test; type: functional; method in brief: as §1
[9] = tested on: Klebsiella pneumoniae; assay: Antibacterial activity against Klebsiella pneumoniae M9170 clinical isolate expressing blaOXA-GIII gene by microdilution test; type: functional; method in brief: as §1
[10] = tested on: Klebsiella pneumoniae; assay: Antibacterial activity against Klebsiella pneumoniae M7647 clinical isolate expressing blaVIM, blaCTX-M-2, blaTEM-1 and blaSHV-1 gene by microdilution test; type: functional; method in brief: as §1
[11] = tested on: Escherichia coli; assay: Antibacterial activity against Escherichia coli M9209 clinical isolate expressing blaKPC-2 gene by microdilution test; type: functional; method in brief: as §1
[12] = tested on: Staphylococcus epidermidis; assay: Antibacterial activity against Staphylococcus epidermidis M2919 clinical isolate expressing mecA gene by microdilution test; type: functional; method in brief: as §2
[13] = tested on: Enterococcus faecium; assay: Antibacterial activity against Enterococcus faecium M2664 clinical isolate expressing vanA gene by microdilution test; type: functional; method in brief: as §1
[14] = tested on: Pseudomonas aeruginosa; assay: Antibacterial activity against Pseudomonas aeruginosa M5109 clinical isolate expressing blaVIM and blaGES-1 gene by microdilution test; type: functional; method in brief: as §2
[15] = tested on: Staphylococcus aureus; assay: Antibacterial activity against Staphylococcus aureus M6820 clinical isolate expressing mecA gene by microdilution test; type: functional; method in brief: as §2
[16] = tested on: Enterococcus faecalis; assay: Antibacterial activity against Enterococcus faecalis ATCC 51299 clinical isolate expressing vanB gene by microdilution test; type: functional; method in brief: as §1
[17] = tested on: Acinetobacter sp.; assay: Antibacterial activity against Acinetobacter sp. M5277 clinical isolate expressing blaPER gene by microdilution test; type: functional; method in brief: as §1
[18] = tested on: Enterococcus faecalis; assay: Antibacterial activity against Enterococcus faecalis M4899 clinical isolate expressing vanB gene by microdilution test; type: functional; method in brief: as §1
[19] = tested on: Staphylococcus haemolyticus; assay: Antibacterial activity against Staphylococcus haemolyticus M3014 by microdilution test; type: functional; method in brief: as §2
[20] = tested on: Escherichia coli; assay: Antibacterial activity against Escherichia coli PABC11 clinical isolate expressing blaCTX-M-2 gene by microdilution test; type: functional; method in brief: as §1
[21] = tested on: Pseudomonas aeruginosa; assay: Antibacterial activity against Pseudomonas aeruginosa M7907 clinical isolate expressing blaPER gene by microdilution test; type: functional; method in brief: as §2
[22] = tested on: Escherichia coli; assay: Antibacterial activity against Escherichia coli PNEU23 clinical isolate expressing blaOXA-GIII and blaTEM-1 gene by microdilution test; type: functional; method in brief: as §1
[23] = tested on: Enterococcus faecalis; assay: Antibacterial activity against Enterococcus faecalis M6983 clinical isolate expressing vanA gene by microdilution test; type: functional; method in brief: as §1
[24] = tested on: Klebsiella pneumoniae; assay: Antibacterial activity against Klebsiella pneumoniae M9140 clinical isolate expressing blaCIT gene by microdilution test; type: functional; method in brief: as §1
[25] = tested on: Staphylococcus cohnii; assay: Antibacterial activity against Staphylococcus cohnii M6767 clinical isolate expressing mecA gene by microdilution test; type: functional; method in brief: as §2
[26] = tested on: Klebsiella pneumoniae; assay: Antibacterial activity against Klebsiella pneumoniae M5825 clinical isolate expressing blaGES-3 and blaCTX-M-2 gene by microdilution test; type: functional; method in brief: as §1
[27] = tested on: Enterococcus faecium; assay: Antibacterial activity against Enterococcus faecium M2304 clinical isolate expressing vanA gene by microdilution test; type: functional; method in brief: as §1
[28] = tested on: Acinetobacter sp.; assay: Antibacterial activity against Acinetobacter sp. M9665 clinical isolate expressing blaOXA-51 gene by microdilution test; type: functional; method in brief: as §1
[29] = tested on: Enterococcus faecalis; assay: Antibacterial activity against Enterococcus faecalis ATCC 29212 by microdilution test; type: functional; method in brief: as §1
[30] = tested on: Pseudomonas aeruginosa; assay: Antibacterial activity against Pseudomonas aeruginosa ATCC 27853 by microdilution test; type: functional; method in brief: as §1
[31] = tested on: Pseudomonas aeruginosa; assay: Antibacterial activity against Pseudomonas aeruginosa M5200 clinical isolate expressing blaVIM and blaGES-1 gene by microdilution test; type: functional; method in brief: as §2
[32] = tested on: Klebsiella pneumoniae; assay: Antibacterial activity against Klebsiella pneumoniae M13540 clinical isolate expressing blaKPC-2 gene by microdilution test; type: functional; method in brief: as §1
[33] = tested on: Pseudomonas aeruginosa; assay: Antibacterial activity against Pseudomonas aeruginosa M7728 clinical isolate expressing blaIMP gene by microdilution test; type: functional; method in brief: as §2
[34] = tested on: Escherichia coli; assay: Antibacterial activity against Escherichia coli M7859 clinical isolate expressing blaCIT gene by microdilution test; type: functional; method in brief: as §1
[35] = tested on: Klebsiella pneumoniae; assay: Antibacterial activity against Klebsiella pneumoniae M9375 clinical isolate expressing blaCTX-M-2, blaTEM-1 and blaSHV-1 gene by microdilution test; type: functional; method in brief: as §1
[36] = tested on: Enterococcus gallinarum; assay: Antibacterial activity against Enterococcus gallinarum M2723 clinical isolate expressing vanC1 and vanA gene by microdilution test; type: functional; method in brief: as §1
[37] = tested on: Staphylococcus aureus; assay: Antibacterial activity against Staphylococcus aureus P33 clinical isolate expressing msrA gene by microdilution test; type: functional; method in brief: as §2
[38] = tested on: Staphylococcus aureus; assay: Antibacterial activity against Staphylococcus aureus M4046 clinical isolate expressing mecA gene by microdilution test; type: functional; method in brief: as §2
[39] = tested on: Pseudomonas aeruginosa; assay: Antibacterial activity against Pseudomonas aeruginosa M11005 clinical isolate expressing blaKPC-2 gene by microdilution test; type: functional; method in brief: as §1
[40] = tested on: Enterococcus faecium; assay: Antibacterial activity against Enterococcus faecium M6261 by microdilution test; type: functional; method in brief: as §1
[41] = tested on: Staphylococcus aureus; assay: Antibacterial activity against Staphylococcus aureus P28 clinical isolate expressing ermA gene by microdilution test; type: functional; method in brief: as §2
[42] = tested on: Klebsiella pneumoniae; assay: Antibacterial activity against Klebsiella pneumoniae M1803 clinical isolate expressing blaPER-2, blaCTX-M-2, blaTEM-1, blaSHV and blaOXA-9 gene by microdilution test; type: functional; method in brief: as §1
[43] = tested on: Acinetobacter sp.; assay: Antibacterial activity against Acinetobacter sp. M5282 clinical isolate expressing blaOXA-51 gene by microdilution test; type: functional; method in brief: as §1
[44] = tested on: Klebsiella pneumoniae; assay: Antibacterial activity against Klebsiella pneumoniae M9491 clinical isolate expressing blaMOX gene by microdilution test; type: functional; method in brief: as §1
[45] = tested on: Klebsiella pneumoniae; assay: Antibacterial activity against Klebsiella pneumoniae M9310 clinical isolate expressing blaCTX-M-2, blaTEM-1 and blaSHV-1 gene by microdilution test; type: functional; method in brief: as §1
[46] = tested on: Staphylococcus hominis; assay: Antibacterial activity against Staphylococcus hominis M2973 clinical isolate expressing mecA gene by microdilution test; type: functional; method in brief: as §2
[47] = tested on: Enterococcus faecium; assay: Antibacterial activity against Enterococcus faecium M2619 clinical isolate expressing vanB gene by microdilution test; type: functional; method in brief: as §1
[48] = tested on: Staphylococcus aureus; assay: Antibacterial activity against Staphylococcus aureus ATCC 29213 by microdilution test; type: functional; method in brief: as §2
[49] = tested on: Acinetobacter sp.; assay: Antibacterial activity against Acinetobacter sp. M7489 clinical isolate expressing blaOXA-51 and blaTEM gene by microdilution test; type: functional; method in brief: as §1

## H-WPKWWKWKRRWGRKKAKKRRG-NH2
[1]
  MIC90: > 1020 µg/mL
[2]
  MIC90: 32 µg/mL
[3]
  hemolysis: 3.4%
[4]
  MIC90: 16 µg/mL
[5]
  MIC90: 16 µg/mL
[6]
  MIC90: 32 µg/mL
[7]
  MIC90: 1020 µg/mL
[8]
  MIC90: 64 µg/mL
[9]
  MIC90: > 1020 µg/mL
[10]
  MIC90: > 1020 µg/mL
[11]
  MIC90: 128 µg/mL
[12]
  MIC90: 16 µg/mL
[13]
  MIC90: 16 µg/mL
[14]
  MIC90: 128 µg/mL
[15]
  MIC90: 64 µg/mL
[16]
  MIC90: 256 µg/mL
[17]
  MIC90: 64 µg/mL
[18]
  MIC90: 256 µg/mL
[19]
  MIC90: 16 µg/mL
[20]
  MIC90: 128 µg/mL
[21]
  MIC90: 128 µg/mL
[22]
  MIC90: 128 µg/mL
[23]
  MIC90: 64 µg/mL
[24]
  MIC90: 1020 µg/mL
[25]
  MIC90: 16 µg/mL
[26]
  MIC90: > 1020 µg/mL
[27]
  MIC90: 16 µg/mL
[28]
  MIC90: 128 µg/mL
[29]
  MIC90: 64 µg/mL
[30]
  MIC90: 64 µg/mL
[31]
  MIC90: 64 µg/mL
[32]
  MIC90: > 1020 µg/mL
[33]
  MIC90: 128 µg/mL
[34]
  MIC90: 128 µg/mL
[35]
  MIC90: 1020 µg/mL
[36]
  MIC90: 32 µg/mL
[37]
  MIC90: 32 µg/mL
[38]
  MIC90: 32 µg/mL
[39]
  MIC90: 64 µg/mL
[40]
  MIC90: 32 µg/mL
[41]
  MIC90: 32 µg/mL
[42]
  MIC90: > 1020 µg/mL
[43]
  MIC90: 64 µg/mL
[44]
  MIC90: 1020 µg/mL
[45]
  MIC90: > 1020 µg/mL
[46]
  MIC90: 4 µg/mL
[47]
  MIC90: 32 µg/mL
[48]
  MIC90: 32 µg/mL
[49]
  MIC90: 64 µg/mL
